KCNK9 inh: human KCNK9 channel inhibition; B-score at 10 µM; 310,000 tested, 1.2% active; Q9NPC2; HEK293 KCNK9, FluxOR thallium flux fluorescence; stronger effect = lower value;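 active means ratio B-score over 3 SD below the library mean, with starting fluorescence within 5 SD of its mean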;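 further: negative B-score means less thallium flux so channel inhibition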
KCNQ1 block: human KCNQ1 channel inhibition; P51787; CHO-K1 KCNQ1, FluxOR thallium flux fluorescence; stronger effect = higher value; 310,000 tested, 1.3% active; B-score at 10 µM;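 active means compounds whose thallium flux B-score, printed positive for inhibition, exceeds three library SD while starting fluorescence stays within three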;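 further: channel opened by potassium depolarization with thallium stimulus after 20 min compound exposure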
Target sequence (P51787 whole entry, looked up): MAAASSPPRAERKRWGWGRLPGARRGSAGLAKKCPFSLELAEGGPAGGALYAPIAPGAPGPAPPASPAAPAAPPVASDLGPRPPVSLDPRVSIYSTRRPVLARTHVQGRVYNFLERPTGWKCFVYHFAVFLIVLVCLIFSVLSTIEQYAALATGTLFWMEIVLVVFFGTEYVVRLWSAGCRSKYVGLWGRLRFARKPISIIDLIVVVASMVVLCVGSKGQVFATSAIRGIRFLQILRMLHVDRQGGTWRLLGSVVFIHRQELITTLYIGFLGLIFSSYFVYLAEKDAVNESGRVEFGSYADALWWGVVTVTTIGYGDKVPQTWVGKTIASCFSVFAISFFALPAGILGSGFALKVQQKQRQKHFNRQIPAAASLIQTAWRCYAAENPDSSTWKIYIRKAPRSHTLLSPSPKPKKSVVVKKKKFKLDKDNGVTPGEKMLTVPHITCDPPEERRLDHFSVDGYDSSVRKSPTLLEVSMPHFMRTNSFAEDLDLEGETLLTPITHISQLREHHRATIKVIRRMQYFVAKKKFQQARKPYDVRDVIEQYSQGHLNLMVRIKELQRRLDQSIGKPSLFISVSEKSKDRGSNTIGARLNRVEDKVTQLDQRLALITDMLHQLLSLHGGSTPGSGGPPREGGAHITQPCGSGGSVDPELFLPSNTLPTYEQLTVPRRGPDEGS
KCNK3 inh: human KCNK3 channel inhibition, primary screen. 340,000 tested, 0.84% active. AID 602410. B-score at 10 µM. CHO-KCNK3 thallium flux, FluxOR fluorescence; stronger effect = lower value;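 active means B-score under library mean minus 4 SD, starting fluorescence ratio at most library mean plus 5 SD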;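 further: more negative B-score means stronger inhibition of thallium flux through KCNK3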
hERG protect: shields human hERG channel from block by proarrhythmic agents. Q12809. CHO-hERG, FluxOR thallium flux, dofetilide IC70 present. activation (rescue from dofetilide block), less the hit threshold, % at 10 µM. 310,000 tested, 0.51% active. AID 1511;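 active means activation above the mean of controls blocked by dofetilide plus 5 SD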;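 further: thallium influx through hERG after potassium depolarization seen as dye fluorescence rise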
KCNQ1 pot: human KCNQ1 channel potentiation or activation; AID 2648; B-score at 10 µM; CHO-K1 KCNQ1, thallium flux FluxOR fluorescence; stronger effect = higher value; 310,000 tested, 0.35% active; P51787;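 active means fluorescence ratio B-score, a plate-corrected score, at least three library SD, with initial intensity B-score within 5 SD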
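Assay system: CHO-K1 cells stably expressing KCNQ1. Medium: assay buffer for compound exposure, DMSO matched across wells. Timing: 37 °C overnight plating, 90-min dark dye load, 20-min compound pretreatment. Signal: kinetic FluxOR fluorescence, 10 s baseline plus 110 s post-stimulus.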
KCNK9 block conf: confirmation of human KCNK9 potassium channel inhibitors; inhibition, % at 10 µM; AID 492992; 4,900 tested, 43% active; shares compounds with KCNK9 inh; HEK293 KCNK9 cells, FluxOR thallium flux fluorescence;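 active means thallium signal inhibited by more than 5 SD of the compound-free buffer control wells, on both duplicate plates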;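 further: 0% = assay buffer control wells without compound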
Kir2-1 spec: tests whether KCNK9 modulators also affect mouse Kir2.1; shares compounds with KCNK9 inh; Kir2.1 cells, FluxOR thallium flux fluorescence; inhibition, % at 10 µM; 4,900 tested, 4% active; AID 492993;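 active means thallium signal drop more than 5 SD beyond the mean of the no-compound control wells, seen in both duplicate plates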;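 further: signal is fluorescence rise after thallium addition divided by baseline fluorescence; plate controls were assay buffer only for no effect and full block by chlorpromazine control for full effect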
KCNK9 uninduced: second counter-screen for KCNK9 modulators: effect in non-induced cells. 4,900 tested, 40% active. shares compounds with KCNK9 inh. inhibition, % at 10 µM. non-induced KCNK9-HEK293, FluxOR thallium flux. AID 492997;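 active means thallium signal drop beyond 5 SD of the untreated control mean, on both duplicate plates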;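 further: plate controls were buffer only IC0 wells for no effect and SID17386958 at its maximal inhibitory level for full effect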
* = called active by the depositor. The list is not random: actives were taken first. Their share in the collection is about 3.1%.

Results for C(=N\N1CCN(Cc2cccc3ccccc23)CC1)/c1cccs1 ?
KCNK9 inh: inactive; KCNQ1 block: inactive; KCNK3 inh: inactive; hERG protect: -4; KCNQ1 pot: inactive; KCNK9 block conf: inactive; Kir2-1 spec: inactive; KCNK9 uninduced: inactive

Results for CCCS(=O)(=O)N1CCN=C1SCc1cccc2ccccc12 ?
KCNK9 inh: inactive; KCNQ1 block: inactive; KCNK3 inh: inactive; hERG protect: -12; KCNQ1 pot: inactive; KCNK9 block conf: inactive; Kir2-1 spec: inactive; KCNK9 uninduced: inactive

Results for Cc1ccccc1OCCC(=O)Nc1ccc2c(C)cc(=O)oc2c1 ?
KCNK9 inh: inactive; KCNQ1 block: inactive; KCNK3 inh: inactive; hERG protect: -7; KCNQ1 pot: inactive

What do the screens show for `COc1ccc2nc(Nc3nc(CSc4ccc(C)cc4)cc(=O)[nH]3)nc(C)c2c1`?
KCNK9 inh: inactive; KCNQ1 block: inactive; KCNK3 inh: inactive; hERG protect: -6; KCNQ1 pot: inactive; KCNK9 block conf: inactive; Kir2-1 spec: inactive; KCNK9 uninduced: inactive

Results for COc1ccc(N2CCN(c3ccc4nnc(CCC(=O)Nc5ccc(C)cc5)n4n3)CC2)cc1 ?
KCNK9 inh: inactive; KCNQ1 block: inactive; KCNK3 inh: inactive; hERG protect: -11; KCNQ1 pot: inactive

What do the screens show for `COc1ccc(-n2c(SCC(=O)Nc3ccc(Cl)cc3)nc(O)c(Cc3ccccc3)c2=O)cc1`?
KCNK9 inh: inactive; KCNQ1 block: inactive; KCNK3 inh: inactive; hERG protect: 2; KCNQ1 pot: inactive; KCNK9 block conf: inactive; Kir2-1 spec: inactive; KCNK9 uninduced: inactive

Results for CC(=O)c1cccc(NC(=O)C(C)OC(=O)CCc2nc3ccccc3c(=O)[nH]2)c1 (configuration not stated) ?
KCNK3 inh: inactive

How did CCOCCCN(C(=O)c1snc(C(N)=O)c1N)C(C(=O)NC1CCCC1)c1ccc(OC)cc1 (configuration not stated) do in these assays?
KCNK9 inh: inactive; KCNQ1 block: inactive; KCNK3 inh: inactive; hERG protect: -5; KCNQ1 pot: inactive

What do the screens show for `O=C(COC(=O)c1ccccc1)NCc1ccco1`?
KCNK9 inh: inactive; KCNQ1 block: inactive; KCNK3 inh: inactive; hERG protect: -3; KCNQ1 pot: inactive

Results for COc1ccc(N(CC(=O)NCCSCc2ccc(C)cc2)S(=O)(=O)c2ccccc2)cc1 ?
KCNK9 inh: inactive; KCNQ1 block: inactive; KCNK3 inh: inactive; hERG protect: -7; KCNQ1 pot: inactive

Results for Nc1c(C(=O)N/N=C/c2cccnc2)oc2nc(-c3ccccc3)cc(-c3ccco3)c12 ?
KCNK9 inh: -11*; KCNQ1 block: 6*; KCNK3 inh: inactive; hERG protect: -14; KCNQ1 pot: inactive; KCNK9 block conf: inactive; Kir2-1 spec: inactive; KCNK9 uninduced: 31%*

What do the screens show for `CCN(CC)c1ccc(/C=N/OCC(=O)N2CCCc3ccccc32)cc1`?
KCNK9 inh: inactive; KCNQ1 block: inactive; KCNK3 inh: inactive; hERG protect: -11; KCNQ1 pot: inactive; KCNK9 block conf: inactive; Kir2-1 spec: inactive; KCNK9 uninduced: inactive

What do the screens show for `C=CCn1c(SCCC)nc2sc3c(c2c1=O)CCc1ccccc1-3`?
KCNK9 inh: inactive; KCNQ1 block: inactive; KCNK3 inh: inactive; hERG protect: -8; KCNQ1 pot: inactive; KCNK9 block conf: inactive; Kir2-1 spec: inactive; KCNK9 uninduced: inactive

How did CCOC(=O)c1ccccc1NC(=O)c1c(F)c(F)c(F)c(F)c1F do in these assays?
KCNK9 inh: inactive; KCNQ1 block: inactive; KCNK3 inh: inactive; hERG protect: -16; KCNQ1 pot: inactive; KCNK9 block conf: inactive; Kir2-1 spec: inactive; KCNK9 uninduced: inactive

Results for CN1CCN(c2nc3c(c(=O)[nH]c(=O)n3C)n2Cc2ccccc2)CC1 ?
KCNK9 inh: inactive; KCNQ1 block: inactive; KCNK3 inh: inactive; hERG protect: -5; KCNQ1 pot: inactive

What do the screens show for `CC1CCCCN1C(=O)CN1C(=O)c2ccccc2S1(=O)=O` (configuration not stated)?
KCNK9 inh: inactive; KCNQ1 block: inactive; KCNK3 inh: inactive; hERG protect: -3; KCNQ1 pot: inactive

Results for CCN(CC)C(=O)N1CCN(c2c([N+](=O)[O-])c(=O)oc3ccccc23)CC1 ?
KCNK3 inh: inactive

Results for COc1ccc(C(=O)CC(=O)C(=O)Nc2cc(C)ccc2C)cc1 ?
KCNK9 inh: inactive; KCNQ1 block: inactive; KCNK3 inh: inactive; hERG protect: -2; KCNQ1 pot: inactive

What do the screens show for `CCn1cc(C2=NC(CC(C)C)CO2)c2ccccc21` (configuration not stated)?
KCNK9 inh: inactive; KCNQ1 block: inactive; KCNK3 inh: inactive; hERG protect: -12; KCNQ1 pot: inactive; KCNK9 block conf: inactive; Kir2-1 spec: inactive; KCNK9 uninduced: inactive

Results for CCn1nnnc1SCC(=O)N1c2ccccc2Sc2ccccc21 ?
KCNK9 inh: inactive; KCNQ1 block: inactive; KCNK3 inh: inactive; hERG protect: 1; KCNQ1 pot: inactive; KCNK9 block conf: inactive; Kir2-1 spec: inactive; KCNK9 uninduced: inactive

What do the screens show for `Cc1nnc(-c2ccccc2)c(=O)n1/N=C/c1c(O)ccc2ccccc12`?
KCNK9 inh: -8.8*; KCNQ1 block: 8*; KCNK3 inh: inactive; hERG protect: -6; KCNQ1 pot: inactive; KCNK9 block conf: 38%*; Kir2-1 spec: inactive; KCNK9 uninduced: 34%*

How did CC(OC(=O)CC1Sc2ccccc2NC1=O)C(=O)N(C)Cc1ccccc1 (configuration not stated) do in these assays?
KCNK3 inh: inactive

How did CCC(Oc1ccc(C)cc1)C(=O)Nc1ccccc1C(=O)N1CCOCC1 (configuration not stated) do in these assays?
KCNK9 inh: inactive; KCNQ1 block: inactive; KCNK3 inh: inactive; hERG protect: -12; KCNQ1 pot: inactive

How did COc1ccc(CCNc2oc(COc3ccccc3)nc2C#N)cc1 do in these assays?
KCNK9 inh: inactive; KCNQ1 block: inactive; KCNK3 inh: inactive; hERG protect: -14; KCNQ1 pot: inactive
